ChEMBL document CHEMBL4825663 (J Med Chem, 2021)

Experiments:
[1] = Oral bioavailability in Beagle dog at 10 mg/kg measured upto 48 hrs by LC-MS/MS analysis; assay type: ADME, organism-based, Canis lupus familiaris; settings: in vivo
Procedure, shortened: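 Plasma pharmacokinetics in male Sprague-Dawley rats and male Beagle dogs (n = 3 per species), each given a single dose by IV at 3 mg/kg and by PO at 10 mg/kg. Cmax, Tmax, T1/2 and AUClast were derived for each route. F (%) was calculated from the PO and IV AUClast.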

[2] = Drug distribution in Sprague-Dawley rat bile; assay type: ADME, tissue-based; settings: in vivo
[3] = Toxicity in Beagle dog assessed as enlargement of lymph nodes at >= 100 mg/kg, po and measured after 13 weeks; assay type: organism-based, Canis lupus familiaris; settings: in vivo, 2184 h
[4] = Cmax in human upto 360 mg, po administered as repeated dose for 5 consecutive days; assay type: ADME, organism-based; design: route oral, dose <=360; settings: in vivo
[5] = biological target: T1, Multidrug and toxin extrusion protein 2 (Homo sapiens, UniProt Q86VL8); experiment: Inhibition of human MATE2K assessed as reduction in intracellular probe substrate accumulation upto 100 uM by microplate scintillation counter analysis relative to control; assay type: cell-based
T1 sequence (Q86VL8 whole entry): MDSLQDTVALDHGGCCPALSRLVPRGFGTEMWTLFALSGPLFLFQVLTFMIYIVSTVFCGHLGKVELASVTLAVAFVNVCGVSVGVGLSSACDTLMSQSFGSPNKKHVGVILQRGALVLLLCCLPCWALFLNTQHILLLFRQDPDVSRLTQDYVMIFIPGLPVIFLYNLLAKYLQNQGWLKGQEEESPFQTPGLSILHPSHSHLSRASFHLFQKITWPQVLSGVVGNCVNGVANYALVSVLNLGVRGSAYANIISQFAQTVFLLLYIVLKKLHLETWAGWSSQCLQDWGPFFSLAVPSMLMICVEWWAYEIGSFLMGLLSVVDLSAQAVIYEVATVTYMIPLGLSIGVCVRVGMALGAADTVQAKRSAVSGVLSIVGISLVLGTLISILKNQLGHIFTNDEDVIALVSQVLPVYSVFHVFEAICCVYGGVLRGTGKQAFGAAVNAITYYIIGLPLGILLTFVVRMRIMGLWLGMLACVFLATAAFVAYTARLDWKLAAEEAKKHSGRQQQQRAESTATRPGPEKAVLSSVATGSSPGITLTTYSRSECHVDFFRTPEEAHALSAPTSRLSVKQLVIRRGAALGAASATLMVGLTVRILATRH
Procedure, shortened: (§1)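 Cellular uptake-inhibition assays used Chinese hamster ovary, HEK293 or MDCKII cells stably expressing the respective human SLC transporter, run alongside the corresponding control cells. Inhibitor was tested at concentrations up to 100 μM.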

[6] = AUClast in Beagle dog at 10 mg/kg, po measured upto 48 hrs by LC-MS/MS analysis; assay type: ADME, organism-based, Canis lupus familiaris; design: route oral, dose 10 mg/kg, time <=48; settings: in vivo
Procedure, shortened: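 Single dose in male Sprague-Dawley rats and male Beagle dogs (n = 3 per species), given 3 mg/kg IV or 10 mg/kg PO. Plasma was sampled to derive Cmax, Tmax, T1/2 and AUClast by each route. Oral bioavailability (F) was calculated from the PO and IV AUClast.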

[7] = Apparent permeability from apical to basolateral side in MDCK-II cells after 120 mins by LC-MS/MS analysis; assay type: ADME, cell-based, Canis lupus familiaris; settings: dog
[8] = biological target: T2, Solute carrier organic anion transporter family member 1B1 (Homo sapiens, UniProt Q9Y6L6); experiment: Inhibition of human OATP1B1 assessed as reduction in intracellular probe substrate accumulation upto 100 uM by microplate scintillation counter analysis relative to control; assay type: cell-based; procedure, shortened: as §1
T2 sequence (Q9Y6L6 whole entry): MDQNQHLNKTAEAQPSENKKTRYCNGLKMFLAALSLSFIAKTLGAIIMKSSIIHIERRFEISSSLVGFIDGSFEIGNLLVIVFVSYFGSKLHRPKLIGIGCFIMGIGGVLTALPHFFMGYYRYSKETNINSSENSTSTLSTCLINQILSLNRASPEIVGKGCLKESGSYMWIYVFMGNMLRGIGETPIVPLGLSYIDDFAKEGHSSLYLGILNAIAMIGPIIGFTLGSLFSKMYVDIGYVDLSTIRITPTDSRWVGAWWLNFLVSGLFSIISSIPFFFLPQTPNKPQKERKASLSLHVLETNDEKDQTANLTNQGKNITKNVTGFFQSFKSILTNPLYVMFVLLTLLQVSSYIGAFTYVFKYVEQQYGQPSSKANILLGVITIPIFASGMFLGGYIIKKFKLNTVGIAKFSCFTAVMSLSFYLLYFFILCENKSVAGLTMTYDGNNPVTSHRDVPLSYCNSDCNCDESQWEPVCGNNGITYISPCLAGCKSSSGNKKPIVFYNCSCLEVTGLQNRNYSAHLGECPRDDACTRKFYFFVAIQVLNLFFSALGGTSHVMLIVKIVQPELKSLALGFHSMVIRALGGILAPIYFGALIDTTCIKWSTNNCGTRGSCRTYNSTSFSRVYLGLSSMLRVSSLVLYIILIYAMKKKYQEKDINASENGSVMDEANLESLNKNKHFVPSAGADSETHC

[9] = Drug distribution in Sprague-Dawley rat intestine at 20 mg/kg, po measured upto 168 hrs in presence of 10 mg/kg encequidar by LC-MS/MS analysis; assay type: ADME, organism-based; settings: in vivo
[10] = Drug distribution in BALB/c mouse liver at 20 mg/kg, po measured upto 24 hrs in presence of 10 mg/kg encequidar by LC-MS/MS analysis; assay type: ADME, organism-based; settings: in vivo
[11] = Half life in Sprague-Dawley rat at 20 mg/kg, po measured upto 24 hrs by LC-MS/MS analysis; settings: in vivo
[12] = Volume of distribution in Sprague-Dawley rat at 6 mg/kg, iv measured upto 24 hrs by LC-MS/MS analysis; assay type: ADME, organism-based; settings: in vivo
[13] = Ratio of drug concentration in BALB/c mouse lung to plasma at 20 mg/kg, po measured upto 24 hrs in presence of 10 mg/kg encequidar by LC-MS/MS analysis; assay type: ADME, organism-based
[14] = system: NCI-H460; experiment: Antitumor activity against human NCI-H460 cells xenografted in athymic nude mouse assessed as median tumor growth delay at 40 mg/kg, po administered every other day for 4 doses in presence of 16 mg/kg encequidar and monitored for 48 days; assay type: functional; settings: time 48 day
Procedure, shortened: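 Female athymic NCr-nu mice carried subcutaneous NCI-H460 xenografts. […] Tumor weights and body weights were followed for 48 days after implantation. Read-out was median tumor growth delay.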

bioavailability [1] [%] | Drug uptake [2] | Cmax [4] [ng/mL] | AUC(0-t) at 48 h [6] [ng·h/mL] | Papp A→B at 2 h [7] [×10⁻⁶ cm/s] | inhibition (INH) [8] [%] | SMILES | Activity [3] | inhibition (INH) [5] [%] | Drug uptake [9] | Drug uptake [10] | half-life at 24 h [11] [h] | Vd [12] [L/kg] | Kp at 24 h [13] | Time [14] [days]
11.2 | Active | 22.5 | 724 | 0.002 | < 50 | COc1cc2c(cc1OC)CN(CCc1ccc(-n3nnc(-c4cc(OC)c(OC)cc4NC(=O)c4cc(=O)c5ccccc5o4)n3)cc1)CC2 | Toxic | < 50 | – | – | – | – | – | –
– | – | – | – | – | – | CC(=O)O[C@H]1C(=O)[C@@]2(C)[C@H]([C@H](OC(=O)c3ccccc3)[C@]3(O)C[C@H](OC(=O)[C@H](O)[C@@H](NC(=O)c4ccccc4)c4ccccc4)C(C)=C1C3(C)C)[C@]1(OC(C)=O)CO[C@@H]1C[C@@H]2O [PACLITAXEL] | – | – | Active | Active | 8 | 23.6 | > 1 | 8.7
